The EternaBench riboswitch data

Test system: MS2 coat protein
Assay: apparent Kd, MS2 coat protein; higher = weaker binding; RNA-MaP array; FMN 200 µM where present
How it was run: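 The apparent Kd is the median of filtered binding-curve fits, one per cluster, to green signal normalised to red-channel RNA signal and control-cluster median Fmax. The clusters were on Illumina sequencing chips, and stalled E. coli RNA polymerase had transcribed the designs on them. Titration used SNAP-549-labelled MS2 coat protein from 0.7 or 1.5 nM, doubling to 3 µM, without and then with constant ligand, in 100 mM Tris-HCl pH 7.5, 80 mM KCl, 4 mM MgCl2, BSA, DTT, yeast tRNA and Tween-20.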

[1] = designed as: OFF switch for flavin mononucleotide, no ligand
[2] = ligand present: flavin mononucleotide, designed as: OFF switch for flavin mononucleotide
[3] = designed as: ON switch for flavin mononucleotide, no ligand
[4] = ligand present: flavin mononucleotide, designed as: ON switch for flavin mononucleotide

| Sequence | apparent Kd [1] [nM] | apparent Kd [2] [nM] | apparent Kd [3] [nM] | apparent Kd [4] [nM] |
| --- | --- | --- | --- | --- |
| GGUUGGCGAGGAUAUACAUGAGGAUCACCCAUGUGGUCCUGAGGCUGAUCAAGCCUAUGUAGAAGGCGCAAAUC | 215 | 38.1 |  |  |
| GCGCAAGCAUGAGGAUAUUUAUUAAAUAAUAAUAAAGAAGGCAUGUCAAAUGACAUGAGGAUCACCCAUGUUGGCAAAAUGCGC |  |  | 45.9 | 9.77 |
| GACUUGUCAGGAUAUCUUACAUAAACAUCGUAGUUACAAUUGGAGAAGGGACAUGAGGAUCACCCAUGUUUGGC | 28 | 25.4 |  |  |
| UUAAAUCAUGUAGGAUAUGCAUGGCGAAGCUACGCAGAAGGACAUGAGGAUCACCCAUGUUCUGGCUACCGAGUUCGGUGGCAA | 20.7 | 83.2 |  |  |
| AUUAUAUAGACAGGAUAUUGAUUAUUAUUUUAACAUGAGGAUCACCCAUGUAACCUUAUGUGUAGCAAGAAGGGUCAUUUAUUA | 84.3 | 185 |  |  |
| AUCAGCUCGUAAGGAUAUACGUCACUGCGUCAGCAGUGUGGUAAGAUCACAUGAGGAUCACCCAUGUAGAAGGGACGAGCUGAU | 15.6 | 142 |  |  |
| UUCAGCUCGUCAGGAUAUACGUCACUGCUUCGGCAGUGUGGUAAGAUCACAUGAGGAUCACCCAUGUAGAAGGGACGAGCUGAA | 12.5 | 254 |  |  |
| UUGUUGUAUGUAGGAUAUGCAUGUUAUUAUUAUGCAGAAGGACAUGAGGAUCACCCAUGUGUAUUAUUAUUAUAUAUUAUAUAU | 20.9 | 23.3 |  |  |
| GGAAAUCAUGUAGGAUAUGCAUGGCGAAGCUACGCAGAAGGACAUGAGGAUCACCCAUGUUCUAGCGUCUGAGUUCAGAUGCAA | 20.4 | 56.3 |  |  |
| AUAUCCUAGAUAGGAUAUACUGAGGUUGAAUGGGUAGAAGGAUCGAUAGGGAAGACUACAUGAGGAUCACCCAUGUUGUGUAUU |  |  | 99.4 | 90.2 |
| UAGACAUGAGGAUCACCCAUGUACUGGAUUUCAACGCGAUCACAGGAUAUACGGGAUUCGUCCACGUAGAAGGGUGACAACGUC |  |  | 143 | 35.1 |
| GGGUGCUCACCGCCUUAACAUGAGGAUCACCCAUGUGGAGUGCAGGAUAUACGUCUCUAUCAUACGUAGAAGGGCACCGCGCAG | 5.45 | 5.9 |  |  |
| AUAUGAUAGAUAGGAUAUACUAUGGUUUAAGAAGUAGAAGGAUCAAUUGGGAAAUGUACAUGAGGAUCACCCAUGUUAUAGGUU |  |  | 35.2 | 33.5 |
| CUACCUUAUGAGAAGGCGGUCAUGAAACAUGAUCGAGGAUAUCAUGUAAACAUGAGGAUCACCCAUGUAUGGGUAUUAUGGUAA |  |  | 226 | 28.8 |
| CACGUGUAAGGAUAUGACAAUGGUAUCUUCGGAUACCAUUGUCAGAAGGUACAUGAGGAUCACCCAUGUAACAC | 16.1 | 26.8 |  |  |
| GUGGUAUUCGUAGGAUAUCCGUCGCCACCGUGUGGAGAAGGACGAACAUGAGGAUCACCCAUGUAUCAUGGUGUGGACGUUGUC | 80.2 | 88.4 |  |  |
| AGCCCUGACGUCAGGAUAUCCGGCCAAUAGGCCAAGGAGAAGGGACAUGAGGAUCACCCAUGUGCUUGGGUCCG | 23.7 | 37 |  |  |
| UUAUUAUAUGUAGGAUAUGCAUAUUAGUAUUGUGCAGAAGGACAUGAGGAUCACCCAUGUAUAUUAUUAUUAUAUAUUAUAUAU | 14.6 | 21.4 |  |  |
| UGUCGGAGCAGAGGAUAUACAUGAGGAUCACCCAUGUAAAUGGAAGAAGCCUGGAAACAGGCAAUGUAGAAGGCUGCUCCGACA | 132 | 970 |  |  |
| UUGUGAGAGCAGGAUAUCUUAUUUUUUUUUUGUGGAGAAGGGCUGACAUGAGGAUCACCCAUGUGGUCCUAGAU | 28.4 | 33.5 |  |  |
| GCCCUUCGUGGAAGGGCAAAAGGACAGGAUAUCGCUUAAACAUGAGGAUCACCCAUGUCCGUUAACGAGAAGGGUCGAAUAAAU |  |  | 64.2 | 12 |
| GGCUUGCAGCUAGGAUAUGGGCGAUCACAUGAGGAUCACCCAUGUCAACAUCAAAACAAGAUUAACCAGAAGGAGCCGCGGGUC |  |  | 21.3 | 705 |
| ACAAUACAUGAGGAUCACCCAUGUUAGGAUAUACGCAUGCAUGCAUGCAUGCAUGCAAGUAGAAGGAACCAUGC | 28.6 | 26.8 |  |  |
